Test results taken from ChEMBL document CHEMBL1141543, “Protective effect of nitronyl nitroxide-amino acid conjugates on liver ischemia-reperfusion induced injury in rats” (Bioorg Med Chem Lett, 2008).
Activity calls are given as the source filed them. The rule behind the calls is not given here.

Columns and labels:
Rattus norvegicus [1] = experiment: Protection against hepatic ischemia-reperfusion-induced injury assessed as effect on alanine aminotransferase level in Wistar rat liver at 30 mg/kg; type: functional
Summary of the method: (§1)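 Male Wistar rats, liver ischemia 30 min then reperfusion 2 h under sodium pentobarbital anesthesia (80 mg/kg). Drug 30 mg/kg given 10 min before reperfusion and again 1 h into reperfusion; sham and I/R controls received saline. n = 8 per group (sham n = 4). Serum ALT and AST measured as liver function; blood frozen at -70 °C until analysis.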

PC-12 [2] = experiment: Nitric oxide radical scavenging activity in rat PC12 cells; type: functional, cell-based
Summary of the method: (§2)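 PC12 rat pheochromocytoma cells exposed to NO, H2O2 or ·OH. Test compound given either as pre-incubation before radical exposure or as incubation after exposure. Cell survival read by MTT reduction, used as the index of radical scavenging.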

Aorta [3] = experiment: Nitric oxide radical scavenging activity in rat thoracic aorta assessed as inhibition of acteylcholine-induced vasorelaxation at 10 umol; type: functional, tissue-based
PC-12 [4] = experiment: Suppression of free radical-induced decrease in viability of rat PC12 cells; type: functional, cell-based; summary of the method: as §2
PC-12 [5] = experiment: Hydroxyl radical scavenging activity in rat PC12 cells; type: functional, cell-based; summary of the method: as §2
Aorta [6] = experiment: Nitric oxide radical scavenging activity in rat thoracic aorta assessed as inhibition of acteylcholine-induced vasorelaxation at 1 umol; type: functional, tissue-based
Rattus norvegicus [7] = experiment: Protection against hepatic ischemia-reperfusion-induced injury assessed as effect on aspartate aminotransferase level in Wistar rat liver at 30 mg/kg; type: functional; summary of the method: as §1
Rattus norvegicus [8] = experiment: Protection against hepatic ischemia-reperfusion-induced injury assessed as effect on malondialdehyde level in Wistar rat liver at 30 mg/kg; type: functional
Summary of the method: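 Male Wistar rats given liver ischemia 30 min and reperfusion 2 h under pentobarbital anesthesia. Drug 30 mg/kg dosed 10 min before reperfusion and 1 h after it began; controls got saline. Liver frozen at -70 °C. MDA in liver mitochondria measured spectrophotometrically as thiobarbituric acid reactive substances (Buege and Aust method).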

Aorta [9] = experiment: Nitric oxide radical scavenging activity in rat thoracic aorta assessed as inhibition of acteylcholine-induced vasorelaxation at 100 umol; type: functional, tissue-based
PC-12 [10] = experiment: Hydrogen peroxide radical scavenging activity in rat PC12 cells; type: functional, cell-based; summary of the method: as §2

| Structure (SMILES) | Activity (Rattus norvegicus [1]) | EC50 (PC-12 [2]) | inhibition (Aorta [3]) | Activity (PC-12 [4]) | EC50 (PC-12 [5]) | inhibition (Aorta [6]) | Activity (Rattus norvegicus [7]) | Activity (Rattus norvegicus [8]) | inhibition (Aorta [9]) | EC50 (PC-12 [10]) |
| --- | --- | --- | --- | --- | --- | --- | --- | --- | --- | --- |
| CC1(C)N([O])C(c2ccc(OCC(=O)N[C@@H](CCCNC(=N)N)C(=O)O)cc2)=[N+]([O-])C1(C)C | 173 U/L | 92.8 µM | 74% | Active | 98.9 µM | 28.7% | 510 U/L | 2.76 nmol/mg | 98.9% | 49 µM |
| CC1(C)N([O])C(c2ccc(OCC(=O)N[C@@H](CCCCN)C(=O)O)cc2)=[N+]([O-])C1(C)C |  | 85.5 µM | 60.7% | Active | 92.7 µM | 24.8% |  |  | 85% | 26.8 µM |
| N=C(N)NCCC[C@H](N)C(=O)O [ARGININE] | 493 U/L |  |  |  |  |  | 789 U/L | 3.82 nmol/mg |  |  |
